Results gathered from unrelated publications.
Target: Serine/threonine-protein kinase PAK 2 (PAK2, Homo sapiens, UniProt Q13177)

SMILES	effect on	mode	technique	tested at	measurement	value
O=C(Nc1cnn(-c2csc(C(=O)NC3COC3)c2)c1)Nc1ccccc1Cl	enzyme activity	inhibitor	–	5 µM	remaining activity	90.1%
CNc1cccc2cc(C(=O)Nc3ccc(C(=O)O)cc3)c(=O)[nH]c12	enzyme activity	inhibitor	–	10 µM	inhibition	20%
N#CCCc1ccc2c(c1)-c1[nH]c3ccc([N+](=O)[O-])cc3c1CC(=O)N2	cell-free assay	–	–	0.5 µM	remaining signal	55.6%
COc1ccc2c(c1)O[C@H](c1ccc(OC)c(OC)c1)C[C@@H]2NC(=O)C1(c2ccc3c(c2)OC(F)(F)O3)CC1	cell-free assay	–	competition with immobilised ligand	1 µM	remaining binding	100%
Cc1ccc(Nc2nccc(N(C)c3ccc4c(C)n(C)nc4c3)n2)cc1S(N)(=O)=O	enzyme activity	inhibitor	–	10 µM	inhibition	24%
COc1cc2ncnc(Nc3ccc(Oc4ccccc4)c(C)c3C)c2cc1OC	enzyme activity	inhibitor	–	1 µM	inhibition	7%
CC(C)CC(=O)N1CCc2nc(-c3ccc(Br)cc3)nc(N(C)Cc3ccccc3)c2C1	cell-free assay	–	competition with immobilised ligand	0.1 µM	remaining binding	100%
CC/C(=N\NC(=O)NCc1cccc(O)c1)c1ccc(O)c(C)c1O	enzyme activity	inhibitor	–	0.1 µM	inhibition	3%
CNCc1ccc(-c2cc(-c3nc(-c4ccc(S(=O)(=O)C(C)C)cc4)cnc3N)on2)cc1	enzyme activity	inhibitor	–	0.4 µM	inhibition	7%
Cc1cc(NC(=O)c2cccc3cc(-c4cccc5[nH]nc(N)c45)ccc23)ccc1F	enzyme activity	inhibitor	–	0.1 µM	activity vs control	98%
CCN(CC)c1ccc(C2=NNC(=O)CC2C)cc1[N+](=O)[O-] (centres unmarked)	enzyme activity	inhibitor	–	10 µM	remaining activity	98%
C#Cc1cccc(Nc2ncnc3cc(OCCOC)c(OCCOC)cc23)c1	cell-free assay	–	–	0.5 µM	remaining signal	99.1%
CC(C)(C)c1nc(-c2cccc(NS(=O)(=O)c3c(F)cccc3F)c2F)c(-c2ccnc(N)n2)s1	enzyme activity	inhibitor	radiometric	1 µM	remaining activity	88%
Cc1cc(NC(=O)c2cccc(S(F)(F)(F)(F)F)c2)cc(-n2ccn3nc(-c4cccnc4)cc23)c1	cell-free assay	–	competition with immobilised ligand	1 µM	remaining binding	100%
COc1cc(Nc2cnc(C#N)c(O[C@H](C)CN(C)C)n2)ncc1-c1cnn(C)c1	enzyme activity	inhibitor	radiometric	1 µM	remaining activity	100%
Oc1cccc(-c2nc(N3CCOCC3)c3oc4ncccc4c3n2)c1	enzyme activity	inhibitor	–	10 µM	remaining activity	106%

SMILES	effect on	mode	technique	tested at	measurement	value
CCOc1cc(-c2nncn2C)ccc1Nc1ncc2cc(C)nc(NCC(C)(C)C)c2n1	enzyme activity	inhibitor	FRET	1 µM	inhibition	< 15%
CCN(CC)CCNC(=O)c1c(C)[nH]c(/C=C2\C(=O)Nc3ccc(F)cc32)c1C	enzyme activity	inhibitor	–	10 µM	inhibition	8%
O=C1NC(=O)c2cc(Nc3ccc(F)cc3)c(Nc3ccc(F)cc3)cc21	cell-free assay	–	–	0.5 µM	remaining signal	98.5%
CCCS(=O)(=O)Nc1ccc(F)c(C(=O)c2c[nH]c3ncc(-c4ccc(Cl)cc4)cc23)c1F	enzyme activity	inhibitor	–	1 µM	inhibition	< 10%
CCCOc1ccc(OC)c(F)c1C(=O)c1ccc(C(=O)N[C@@H]2CNC[C@H]2NC(=O)c2ccc3[nH]ncc3c2)cc1	enzyme activity	inhibitor	–	10 µM	remaining activity	74%
CC(C)(O)c1cncc(-c2nc3ccc(F)cc3n2C2CC2)c1	cell-free assay	–	competition with immobilised ligand	1 µM	remaining binding	100%
C=CC(=O)Nc1cc(Nc2nccc(Nc3cc(Cl)c(F)cc3C(C)(C)O)n2)c(OC)cc1N1CC[C@@H](N(C)C)C1	enzyme activity	inhibitor	–	1 µM	inhibition	5%
FC(F)(F)Oc1cccc(-c2cnc3ccc(-c4ccncc4)nn23)c1	enzyme activity	inhibitor	radiometric	1 µM	activity vs control	95%
Cc1nc(N2CC[C@@H](O)C2)ncc1-c1cc(C(F)(F)F)cc2[nH]ncc12	cell-free assay	–	competition with immobilised ligand	1 µM	remaining binding	100%
FC(F)c1nc2ccccc2n1-c1nc(N2CCOCC2)nc(N2CCOCC2)n1	enzyme activity	inhibitor	–	10 µM	remaining activity	100%
Nc1cnc(N2CCc3cc(S(=O)(=O)Nc4c(F)cc(Cl)cc4F)cc(N4CCCC4=O)c32)nc1	cell-free assay	–	competition with immobilised ligand	1 µM	remaining binding	78%
CNC(=O)c1cc(Oc2ccc(NC(=O)Nc3ccc(Cl)c(C(F)(F)F)c3)cc2)ccn1	cell-free assay	–	–	0.5 µM	remaining signal	101%
CSc1cccnc1N1CCN(Cc2nc3ccccc3[nH]2)CC1	cell-free assay	–	competition with immobilised ligand	1 µM	remaining binding	100%
O=C(CSc1nc2nccnc2c(=O)n1CCc1ccccc1)Nc1nccs1	enzyme activity	inhibitor	–	10 µM	inhibition	1%
Cc1ccc(C(=O)Nc2ccc(CN3CCN(C)CC3)c(C(F)(F)F)c2)cc1C#Cc1cnc2cccnn12	enzyme activity	inhibitor	–	23.5 nM	remaining activity	70%
O=C(Nc1cnc(Oc2ccc(F)cc2)nc1)N1CCc2ncccc2[C@@H]1c1ccc(F)cc1	cell-free assay	–	competition with immobilised ligand	1 µM	remaining binding	59%
